# HSF1 activator = HSF-1 activators, primary screen, NIH3T3-HGL cells, MG132 stress, luminescence, single point; NIH3T3-HGL HSF-1 luciferase reporter, 8 h; 100% = twice DMSO control signal; activation, % at 9 µM; hit rate 1.7% among 300,000;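 active = mean replicate activation of at least 50% with a set share of replicates each reaching 50%; inconclusive = only one of those two conditions met; inactive = mean below 50% and too few replicates reaching it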;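 note: 0% = median of the neutral control wells and 100% = twice that signal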
# T cruzi inh = inhibitors of intracellular T. cruzi growth, primary screen, luminescence, NIH3T3 host cells; T. cruzi beta-gal in NIH3T3, 90 h; hit rate 1.4% among 300,000; inhibition, % (no concentration beside the values);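 active = mean inhibition across valid replicates above about 55%, limit read from the data; inconclusive = mean below that limit but half or more replicates reach it; inactive = mean below it, under half of replicates reach it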;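 note: signal also drops with host cell toxicity which is not excluded here; 0% = plate median of DMSO wells and 100% = zero luminescence signal; higher percent means less beta-gal luminescence so fewer parasites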
#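 System: Mouse NIH/3T3 fibroblasts infected with β-gal-expressing T. cruzi Tulahuen C4 | Quantity: NIH/3T3 cells, 5,000 per well | Reagent: 5000 reporter trypomastigotes per well | Dosing: Compound pinned at 50 nL/well, DMSO | Schedule: 3 h host attachment, then at least 90 h co-culture | Detection: GalScreen luminescence, 60 min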
# HSF1 inh = HSF1 inhibitors in luciferase reporter cells, primary screen, cell-based, NIH3T3, luminescence. NIH3T3-HGL HSE-luciferase, MG132-induced, luminescence 8 h; active compounds read low. hit rate 0.77% among 300,000. activity change, negative = inhibition, % at 7.5 µM (by protocol);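 active = more than half of replicate wells show activity change below -50%, luminescence cut by over half; inconclusive = some wells, but at most half, below -50%; inactive = no replicate well below -50%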;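 note: luciferase reports HSF-1 transcriptional activity via heat shock element; 0% = median of DMSO wells and -100% = zero luminescence signal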
# Hsp70 activator = Hsp70 transcriptional activators, primary screen, cell-based, HeLa, Hsp70 promoter luciferase, luminescence, 10 µM. HeLa Hsp70 promoter luciferase reporter; scaled: vehicle 0, proteasome-inhibitor control 100%. activation, % at 10 µM. hit rate 0.04% among 200,000;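 active = activation above the mean across all tested compounds plus 3 SD, cutoff set per campaign, cut at about 5.5% in these data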;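 note: 100% = MG132 at 30 µM as the positive control and 0% = DMSO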
# Lmaj promast = Leishmania major promastigote growth inhibition, primary screen; hit rate 9% among 200,000; inhibition, % at 10 µM; Leishmania major promastigotes, resazurin fluorescence viability; in the data active = inhibition above about 50%;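 note: promastigotes grown with compound for 44 hours at 28 °C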
# Starred values were filed as active, the others as inactive; ? = inconclusive; / = no result given. This excerpt belongs to a sample that is enriched for hits.
SMILES,HSF1 activator,T cruzi inh,HSF1 inh,Hsp70 activator,Lmaj promast
Cc1cnc(C(=O)OCC(=O)c2ccc(Br)s2)cn1,-2,-7,-2,/,/
CCCCC(=O)NC(=S)Nc1cccc(NC(=O)c2ccccc2)c1,-7,4,-13,0,98*
O=C(Nc1ccc2c(c1)OCO2)C1CC(c2ccccc2Cl)=NO1 (stereo not given),17,0,-11,0,-5
O=C(CSCc1ccccc1Cl)Nc1c[nH]c(=O)[nH]c1=O,5,-8,-4,0,59*
CNC(=S)N(Cc1ccc(Cl)cc1)Cc1cccs1,54*,-7,16,/,/
O=[N+]([O-])c1cc(Br)c(OCc2nnc(-c3ccccc3)o2)c(Br)c1,-4,67*,-3,0,-10
Cc1ccc(-n2nc(-c3ccco3)cc2C(=O)O)cc1,13,4,-6,/,/
COc1ccccc1CCNC(=O)C(=O)NCC1OCCN1S(=O)(=O)c1ccc([N+](=O)[O-])cc1 (stereo not given),26,33,6,/,/
CCN(CC)S(=O)(=O)c1ccc(=O)[nH]c1,-9,-26,-11,0,-1
O=C(NNC1OC(CO)C(O)C(O)C1O)c1cccnc1 (stereo not given),-16,-5,-5,0,-6
Fc1ccc(OCc2nnc(-c3ccccc3Br)o2)c(Cl)c1,68*,16,28,/,/
COc1ccc(/C=C(\C#N)C(=O)OCC(=O)Nc2ccc(-c3nc4ccc(C)cc4s3)cc2)cc1,1,10,-10,0,-2
Cc1cc(C)c2[nH]c(=O)c(C(c3nnnn3C(C)(C)C)N(Cc3ccco3)CC3CCCO3)cc2c1 (stereo not given),20,1,-4,0,45
O=C(CCS(=O)(=O)c1ccccc1)Nc1ccc(-c2nc3ccccc3s2)cc1,58*,-35,14,0,-1
N/C(=N\OC(=O)c1ccc(Cl)c(Cl)c1)c1cccnc1,37,6,20,0,3
CC(=O)Oc1ccc(C(=O)Nc2cccc3c2CCCC3)cc1,7,-13,-5,/,/
O=C(CCSc1ccc(Cl)cc1)c1cccs1,0,38,-5,0,70*
S=C(N/N=C/c1ccc(Br)cc1)N1CCCCC1,55*,2,32,/,/
CC1N(C)c2cc(NC(=O)c3cccs3)c(P(=O)(Nc3ccc([N+](=O)[O-])cc3)N3CCOCC3)cc2C1(C)C (stereo not given),-9,64*,1,0,59*
Cc1ccc(-c2cccc(OC(=O)c3ccccc3F)c2)cc1,-1,-3,-1,0,1
CN1CCN(CCCOc2ccc(-c3ccccc3)cc2)CC1,21,56*,4,/,/
O=C1CC(c2cccs2)Cc2nc(NC(=O)C3CC3)ncc21 (stereo not given),8,-1,7,/,/
COc1ccccc1N1CCN(C(=O)/C=C/c2ccco2)CC1,27,-16,-1,0,-2
CCOC(=O)c1cccc(NC(=O)C2(S(=O)(=O)c3ccc(C)cc3)CC2)c1,23,-5,0,0,0
COc1ccc(CCN(C)C2CCCN(C(=O)Cn3cnnn3)C2)cc1OC (stereo not given),11,38,3,/,/
SMILES,HSF1 activator,T cruzi inh,HSF1 inh,Hsp70 activator,Lmaj promast
NC(=O)CSc1nc2ccccc2c(=O)n1CCc1ccccc1,-3,-10,-7,/,/
CC(=O)Nc1ccc(NC(=O)C(C)OC(=O)CCCN2C(=O)c3cccc4cccc(c34)C2=O)cc1 (stereo not given),-1,-4,7,/,/
COc1ccc(NC(=S)N(CCc2c(C)[nH]c3ccc(C)cc23)Cc2ccco2)cc1,14,26,11,0,31
CCCCNCCCOc1cccc(Cl)c1Cl,-11,36,-17,0,100*
COCCNC(=O)C(=O)N/N=C/c1cccs1,11,2,5,0,-7
COc1ccc(COc2cc(-c3cccc(OC)c3)nc3ccc(NC(C)=O)cc23)cc1,18,68*,5,0,6
CC(C)CC(NC(=O)C1CCCCC1)C(=O)N1CCN(c2ccccn2)CC1 (stereo not given),9,-7,-4,0,30
O=C(CSc1nc(-c2ccc(F)cc2)cc(C(F)(F)F)n1)NCc1ccco1,-7,-2,-5,-1,-1
CCC(=O)N1CCN(c2ccc(NC(=S)NC(=O)c3cccc([N+](=O)[O-])c3)cc2)CC1,-12,-8,-2,0,-4
N#Cc1ccc(Cl)cc1NC(=O)CNCc1cccs1,65*,-9,25,/,/
COc1ccc(C2CC(c3ccc(Br)cc3)=NN2C(=O)CN2CCCC2)cc1 (stereo not given),4,35,-5,/,/
COc1ccc(NC(=O)C(NCC(C)C)c2ccccc2)cc1Cl (stereo not given),71*,-6,30,0,19
S=C(Nc1ccc2[nH]ccc2c1)NC1CCCCC1,36,29,29,/,/
CCOC(=O)c1c(S(=O)(=O)N2CCCCC2C)c(C)n(C)c1C (stereo not given),-91,-8,-88*,/,/
COc1ccccc1N(C)S(=O)(=O)c1ccc(C(=O)Nc2nc(C)cs2)cc1,-2,2,-2,0,99*
S=C(NCc1cccs1)Nc1cccc2ccccc12,56*,-9,32,0,13
CC(C)CC(=O)N1CCN(c2ccc([N+](=O)[O-])cc2Cl)CC1,10,-8,-7,0,-2
c1ccc(-n2ncc3c(NCc4cccs4)ncnc32)cc1,66*,-1,42,0,-5
COc1ccc(-c2nn(-c3ccccc3)cc2C(=O)N2CCOCC2)cc1,7,1,-2,0,-4
CCCOc1nc2c(c(=O)n(C)c(=O)n2C)n1Cc1cccc2ccccc12,9,19,-2,0,65*
CC(=O)Nc1cc([N+](=O)[O-])ccc1N1CCOCC1,-15,0,-2,0,8
COC(=O)C1=C(O)CSC1=Nc1ccccc1,1,-16,5,0,-2
O=C(NNC(=O)c1ccccc1C(=O)O)c1ccc(S(=O)(=O)N2CCCCC2)cc1,7,5,0,/,/
COc1ccc(Br)cc1/C=N/NC(=O)CN1CCCCC1,4,-7,3,/,/
COc1cc(OC)cc(C(=O)Nc2nc3ccccc3[nH]2)c1,17,9,8,0,64*

# High-throughput results as filed in PubChem BioAssay.
